CHRM5 PAM: potentiates acetylcholine response at human M5 receptor. CHO-K1 hM5, Fluo-8 calcium, ACh EC20 PAM; 0% = ACh EC20, 100% = ACh EC100. P08912. activation, % at 3 µM. AID 624038. 360,000 compounds, 0.3% hits;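 active = activation above the run cutoff, the mean activation of all test compounds plus 3 SD, cut at about 18% in these data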
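Measured by: Fluo-8 calcium fluorescence; material: human M5 receptor in CHO-K1 cells; schedule: Post-acetylcholine fluorescence recording 140 s; benchmarks: low control EC20 acetylcholine (0%), high control EC100 acetylcholine (100%); read-out: Max/basal fluorescence ratio as % of EC20–EC100 ACh window; compound: single dose, 3 µM nominal final test concentration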
CHRM5 antagonist: blocks acetylcholine activation of human M5 receptor; P08912; AID 624040; inhibition, % at 3 µM; 360,000 compounds, 0.59% hits; CHO-hM5 cells, Fluo-8 calcium fluorescence, ACh EC80;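 active = inhibition above a per-plate cutoff, the mean of that plate's test compounds plus 3 SD, cut at about 27% in these data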
M5 ag: agonists of human muscarinic M5 receptor (CHRM5); CHO-K1 hM5 cells, Fluo-8 calcium fluorescence; 0% DMSO wells, 100% maximal acetylcholine response; activation, % at 3 µM; 360,000 compounds, 0.19% hits; AID 624037;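 active = activation above the run's mean over test compounds plus 3 SD, cut at about 23% in these data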;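 note: signal is peak over basal fluorescence ratio across the kinetic read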
CHRM4 agonist: CHRM4 agonism in calcium assay. P08173. CHO-K1 hM4/Gqi5, Fluo-8 calcium fluorescence; vehicle 0%, full acetylcholine response 100%. activation, % at 3 µM. 360,000 compounds, 0.14% hits;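 active = activation above the run mean over all test wells plus 3 SD, cut at about 32% in these data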;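 note: peak over basal fluorescence ratio per well then scaled between controls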
Target sequence (P08173 whole entry, looked up): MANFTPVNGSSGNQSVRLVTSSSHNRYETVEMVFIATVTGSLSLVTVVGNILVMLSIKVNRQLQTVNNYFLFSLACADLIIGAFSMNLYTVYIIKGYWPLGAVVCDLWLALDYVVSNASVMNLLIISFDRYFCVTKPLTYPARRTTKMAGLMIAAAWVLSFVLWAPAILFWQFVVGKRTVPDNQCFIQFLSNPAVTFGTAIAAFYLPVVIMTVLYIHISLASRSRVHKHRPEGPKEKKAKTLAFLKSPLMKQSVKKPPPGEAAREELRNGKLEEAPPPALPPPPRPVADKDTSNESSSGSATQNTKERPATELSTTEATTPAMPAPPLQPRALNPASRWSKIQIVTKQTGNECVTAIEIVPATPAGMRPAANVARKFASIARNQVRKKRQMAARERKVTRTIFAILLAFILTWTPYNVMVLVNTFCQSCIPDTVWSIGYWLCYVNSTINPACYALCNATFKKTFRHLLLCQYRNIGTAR
M4 antag: antagonists of human muscarinic M4 receptor (CHRM4); AID 624125; 360,000 compounds, 0.73% hits; inhibition, % at 3 µM; P08173; CHO-hM4 cells, ACh EC80, Fluo-8 calcium fluorescence;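 active = inhibition above its plate's cutoff, the mean inhibition of sample wells plus 3 SD, cut at about 27% in these data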
CHRM4 PAM: positive allosteric modulators of human muscarinic M4 receptor; P08173; CHO-K1 hM4/Gqi5, Fluo-8 calcium fluorescence, ACh EC20; 0% = ACh EC20, 100% = maximal ACh; activation, % at 3 µM; 360,000 compounds, 0.4% hits; AID 624126;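 active = activation above its plate's cutoff, the mean activation of sample wells plus 3 SD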
Hits are given with their value; 0 = inactive. Rows were chosen to be rich in hits. Some 1.9% of all compounds tested hit in one or more screens of this group.

SMILES	CHRM5 PAM	CHRM5 antagonist	M5 ag	CHRM4 agonist	M4 antag	CHRM4 PAM
CO[C@@H]1CN(C)C(=O)c2cc(NS(=O)(=O)c3ccc(C)cc3)ccc2OC[C@H](C)N(Cc2nccs2)C[C@H]1C	0	0	0	0	0	0
CCOC(=O)C1(C)CCCN1C(=O)c1cccc2ccccc12 (stereo not given)	0	0	0	0	0	0
CCOC(=O)c1c(C)[nH]c(C(=O)CN2C(=O)NC(C)(c3ccc(C)cc3)C2=O)c1C (stereo not given)	0	0	27	0	0	0
Cc1sc2ncnc(N/N=C/c3ccc(O)cc3)c2c1C	0	0	0	0	0	0
Cn1c(=O)n(Cc2ccccc2Cl)c2ccccc21	0	43.1	0	0	0	0
CCNc1nc(=S)nc(NC(C)C)[nH]1	18.1	0	0	0	0	0
O=C(Nc1ccc(F)cc1)c1nc(S(=O)(=O)Cc2ccccc2)ncc1Cl	0	0	0	0	35.7	0
C[C@@]12CC[C@@H](C3=C(CCC3)C1)N2c1ccccc1	0	0	0	0	0	0
CCCC(O)(CCN1CCOCC1)c1ccc(Cl)cc1 (stereo not given)	0	0	0	0	0	0
Cc1ccc(Cl)cc1N1CCN(C(=O)CSc2nnc3n2C(C)(C)Cc2ccccc2-3)CC1	0	41	0	0	33	0
Cc1ccc(Cc2c(-c3ccccc3)nc3cc(C)c(Br)c(C)n23)cc1	0	0	0	0	0	0
O=C(O)CCN1CC2([N+](=O)[O-])CC=C(OCCO)C([N+](=O)[O-])(C1)C2 (stereo not given)	0	0	0	0	0	0
O=C(NCc1ccccc1)C(=O)c1cn(CC(=O)N2CCOCC2)c2ccccc12	0	0	0	0	0	0
Cc1ccc(NC(=O)c2nc(S(=O)(=O)Cc3ccccc3)ncc2Cl)cc1	0	0	0	0	45.8	0
Cc1cc(C)c2c(N)c(C(=O)c3ccc(Cl)cc3)sc2n1	0	0	0	0	0	28
CO[C@H]1CN(C)C(=O)c2cc(NC(=O)c3cc(C)on3)ccc2OC[C@@H](C)N(C(=O)C2CC2)C[C@H]1C	0	0	0	0	0	0
CCn1c(=O)c(=O)[nH]c2cc(C(=O)Nc3ccc(S(=O)(=O)N4CCCC4)cc3)ccc21	0	0	0	0	0	31
COc1ccc(C2(C)NC(=O)N(CC(=O)Nc3cccnc3Cl)C2=O)cc1 (stereo not given)	0	0	0	0	0	0
CN(Cc1cnn(-c2ccc(F)cc2)c1)C(=O)[C@H]1O[C@@H](n2ccc(=O)[nH]c2=O)[C@H](O)[C@@H]1O	0	0	0	0	0	0
Cc1ccc(/C=C/C(=O)c2cc(Br)ccc2OC(=O)c2ccco2)cc1	21.2	0	0	0	0	0
O=[N+]([O-])c1ccc2c(c1)C(N1CCN(CCO)CC1)Cc1ccc(F)cc1S2 (stereo not given)	0	0	0	0	0	0
CCCC(=O)Nc1ccc(C(=O)NNC(=S)NC(=O)c2ccc(Br)o2)cc1	0	0	0	0	34.1	0
COc1ccc(OC)c(CN2C(=O)CSCC2(C)C(=O)Nc2c(C)cccc2C)c1 (stereo not given)	0	0	0	0	0	0
CCN1/C(=C/C=C/c2sc3ccccc3[n+]2CC)Sc2ccccc21	0	0	0	0	0	0
COc1ccc(C(=O)OCC(=O)NCCCc2ccccc2)c(OC)c1	0	0	0	0	0	0
SMILES	CHRM5 PAM	CHRM5 antagonist	M5 ag	CHRM4 agonist	M4 antag	CHRM4 PAM
Cc1cccc(-c2noc(-c3csc([C@@H]4C[C@H](O)[C@@H](CO)O4)n3)n2)c1	0	29	0	0	0	0
CN(C)CC/C=C1\c2cc(Cl)ccc2Sc2cc(F)c(F)cc21	0	99	0	0	98	0
O=S(=O)(c1cccc2nsnc12)N1CCCC1	0	0	0	0	0	0
CC(=O)O[C@@H](Cc1ccc(O)cc1)C(=O)CC(C)C	0	0	0	0	0	0
Clc1ccc2nnc(Cl)n2n1	0	0	0	0	0	19
N=C1/C(=C/c2coc3ccccc3c2=O)C(=O)N=C2SC(c3ccco3)=NN12	0	53.4	222.9	64.3	0	0

Screens from PubChem BioAssay.
